An excerpt weighted towards active compounds, which were near 3.9% of everything screened.
FLuc inh counter: counter-screen for luciferase assay inhibitors: firefly luciferase inhibition; ATPLite firefly luciferase biochemical luminescence, 10 min; AID 1006; actives 1.5% (n = 200,000); P08659; inhibition, % at 10 µM;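 active = inhibition above about 50% when tested at 10 µM, limit read from the data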
Target sequence (P08659 whole entry, looked up): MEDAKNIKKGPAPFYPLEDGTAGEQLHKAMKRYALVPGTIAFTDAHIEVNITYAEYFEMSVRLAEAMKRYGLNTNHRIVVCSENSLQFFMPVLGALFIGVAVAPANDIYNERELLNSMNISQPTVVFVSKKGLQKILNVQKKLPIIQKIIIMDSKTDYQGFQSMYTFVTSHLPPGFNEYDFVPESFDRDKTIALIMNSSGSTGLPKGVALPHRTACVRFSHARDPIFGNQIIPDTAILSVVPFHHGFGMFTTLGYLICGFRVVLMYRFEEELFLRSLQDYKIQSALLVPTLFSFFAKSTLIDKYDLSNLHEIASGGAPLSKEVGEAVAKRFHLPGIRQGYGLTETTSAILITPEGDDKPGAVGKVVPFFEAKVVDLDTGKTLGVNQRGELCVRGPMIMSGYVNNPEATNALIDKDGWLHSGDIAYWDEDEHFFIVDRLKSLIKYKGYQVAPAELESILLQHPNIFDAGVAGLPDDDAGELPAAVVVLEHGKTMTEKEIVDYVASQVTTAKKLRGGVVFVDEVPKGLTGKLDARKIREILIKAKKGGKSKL
APP 5'UTR act: activates APP 5'UTR luciferase reporter; activation, % at 2 µM; actives 1% (n = 190,000); SH-SY5Y APP 5'UTR luciferase reporter, luminescence; zero percent = DMSO vehicle wells;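 active = activation above a set limit, based on mean plus 3 SD of controls, cut at about 140% in these data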
STAT1 act: STAT1 signaling activation; NIH 3T3 STAT1-luciferase reporter, IFN-gamma, luminescence; 100% = IFN-gamma alone, no compound; activation (% of control), % at 5.5 µM; actives 2.6% (n = 200,000);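 active = activation above the screen-wide mean activation plus 3 SD, cut at about 130% in these data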;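 note: raw ratio to IFN-gamma control signal so 100% means no change and 0% no light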
NF-kB expr up: raises NF-kB expression in human neuronal cells. NF-kB reporter expression; hits give high values. actives 1.6% (n = 190,000). AID 1239. fold change at 12.5 µM; in the data active = fold change above about 3.3
Rad51 HR inh: blocks human Rad51 in homologous recombination; actives 0.085% (n = 200,000); hRad51 DNA strand exchange, fluorescence dequenching; inhibition, % at 10 µM; Q06609;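 active = inhibition above 40% at the single screening dose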;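 note: 0% = DMSO control wells and 100% = blanks with heterologous ssDNA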
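Material: Human Rad51 nucleoprotein filaments preassembled on unlabelled ssDNA | Also added: Labelled 47-mer dsDNA for strand exchange | Dosing: Single dose, 10 µM final compound | Schedule: 30-min compound preincubation and 15-min exchange, both room temperature | Technique: Fluorescence dequenching at 485/520 nm | Measure: Percent inhibition relative to plate controls and blanks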
FLuc stim CS: affects firefly luciferase, flagging false hits in luciferase stimulation screens. ATPlite luciferase biochemical, luminescence, 10 min; 0 = ATP-free wells, 1 = DMSO control. activation factor at 10 µM. 200,000 tested, under 10 active;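 active = luciferase activation factor, scaled between plate controls, of at least 2 with compound at 10 µM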
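System: cell-free luciferase reagent; medium: PBS as buffer for the ATP substrate; doses: test compounds dosed from 2 mM stocks in 100% DMSO; incubation: 10 min, room temperature; measured by: luminescence from luciferase reaction; read-out: luciferase activation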
* = called active by the depositor; x = not tested or not shown.

SMILES | FLuc inh counter | APP 5'UTR act | STAT1 act | NF-kB expr up | Rad51 HR inh | FLuc stim CS
N#Cc1ccccc1NC(=O)c1ccc2c(Cl)c3c(nc2c1)CCCC3 | 50* | 92 | 120 | 3.1 | -3 | 0.5
COc1cccc(C(=O)Nc2ccc(-c3nnc(-c4ccco4)o3)cc2)c1 | -4 | 27 | 86 | 0.86 | 2 | 1
Cc1ccc2cc(C#N)c(SCC(=O)NCc3ccco3)nc2c1 | -5 | 11 | 104 | 1.3 | -2 | 1.1
COCCNC(=O)c1cc(-c2ccc3c(c2)OCO3)on1 | 56* | 33 | 96 | 2.6 | x | 0.4
Cc1ccc(C2=NN3C(C2)c2ccccc2OC32C(=O)Nc3ccccc32)cc1 (centres undefined) | -2 | 204* | 107 | 8.7* | -19 | 1
c1ccc(Sc2cnc3ccccc3n2)cc1 | 10 | 38 | 134* | 1.6 | -2 | 0.9
Cc1ccc(C(=O)N/N=C\c2c(C)nn(-c3ccccc3)c2Cl)cn1 | 51* | 20 | 105 | 0.83 | -1 | 0.5
COCCn1c(C)cc(C(=O)COC(=O)c2n[nH]c3ccccc23)c1C | 94* | 98 | 74 | 0.87 | 0 | 0.1
c1ccc2sc(NCC3CCCO3)nc2c1 (centres undefined) | 25 | 50 | 136* | 1.2 | -22 | 0.7
COc1cccc(N2CCN(c3cnc4ccccc4n3)CC2)c1 | 5 | 41 | 134* | 1.1 | 9 | 1
O=C(NC(=S)Nc1ccc(N2CCOCC2)cc1)c1ccc2c(c1)OCCO2 | -4 | 16 | 108 | 0.76 | -13 | 1
CCCc1ccc(Oc2cc(Cl)nc(N)n2)cc1 | -3 | 31 | 109 | 1.8 | x | 1
COc1ccc(C(=O)Nc2nc(C)c(C)s2)cc1OC | 12 | 104 | 139* | 1.9 | 7 | 0.9
C[C@]12CCC[C@H](O1)c1c(cc3c(c1O)C(=O)c1c(O)cc(O)cc1C3=O)O2 | x | x | x | x | -137 | x
O=S(=O)(c1ccc(Cl)cc1)c1snnc1-c1ccccc1 | -3 | -96 | 99 | 6.4* | 0 | 1
CSCCC(NC(=O)c1ccc(C(C)(C)C)cc1)C(=O)O (centres undefined) | 7 | -6 | 98 | 0.99 | -4 | 0.9
Fc1cccc(-c2cc3nc4c(c(N5CCOCC5)n3n2)CCCC4)c1 | -4 | 14 | 108 | 0.54 | 8 | 1
Oc1[nH]c2ccccc2c1C=Nc1ccccc1 | x | x | x | x | 1 | x
CC(=O)c1cc(N2CCOCC2)ccc1[N+](=O)[O-] | -4 | 10 | 104 | 5.6* | 1 | 1
Clc1ccc(-c2nc3n(n2)Cc2ccccc2-3)cc1 | 58* | 139* | 150* | 6.1* | 3 | 0.4
O=C(Nc1ccc(Cl)c([N+](=O)[O-])c1)c1ccc2c(c1)OCCO2 | 28 | 168* | 139* | 3.7* | 7 | 0.7
[O-]/[N+](=C/c1ccc(F)cc1)c1ccc(Cl)cc1 | 15 | 39 | 114 | 4* | 0 | 0.9
COC(=O)c1cc(C(=O)Nc2nnc(C3CC3)s2)cc([N+](=O)[O-])c1 | -2 | -11 | 101 | 1.2 | 16 | 1
COc1ccc(-c2cc(C(=O)NC(Cc3cc4ccccc4[nH]3)C(=O)O)c(C)o2)cc1OC (centres undefined) | -1 | -8 | 108 | 1.4 | x | 1
CN1C(=S)SC(/[N+]([O-])=C/c2ccc(Cl)cc2)C1(C)C (centres undefined) | x | x | x | x | 2 | x
SMILES | FLuc inh counter | APP 5'UTR act | STAT1 act | NF-kB expr up | Rad51 HR inh | FLuc stim CS
Cc1ccc(-n2[nH]c(=O)c(-c3ccccn3)c2C)cc1 | 79* | 3 | 30 | 0.97 | x | 0.2
Cc1cc(C(=O)CN2C(=O)C3CC=CCC3C2=O)c(C)n1-c1ccccc1 (centres undefined) | 74* | 184* | 138* | 2.2 | -2 | 0.3
O=C(NCc1cccs1)c1cc(-c2ccccc2)on1 | 0 | 85 | 124 | 2.9 | 7 | 1
CC(C)c1ccc(OCC(=O)N(Cc2ccccc2)c2ccccn2)cc1 | -5 | -1 | 96 | 0.57 | 2 | 1.1
Cc1ccc(C2=C/C(=C/c3cccs3)C(=O)O2)cc1 | 85* | -2 | 114 | 0.9 | x | 0.1
Cc1ccc(NC(=O)Nc2ccc(F)cc2)nc1 | 11 | 35 | 136* | 2.1 | 6 | 0.9
Clc1cccc(-c2nc(-c3ccccn3)no2)c1 | 93* | 97 | 63 | 1.6 | -2 | 0.1
CCOc1ccc(OCc2ccc(C(=O)O)o2)cc1 | 9 | 82 | 93 | 3.2 | 5 | 0.9
c1ccc(Cc2nc(-c3ccccn3)no2)cc1 | 12 | 67 | 125 | 1.6 | -1 | 0.9
O=c1[nH]c(N/N=C/c2ccccc2)nc2ccccc12 | 67* | 140* | 145* | 3 | -3 | 0.3
Cc1ccc(NC(=O)CSCc2ccco2)cc1 | 6 | 32 | 129* | 2 | 21 | 0.9
COc1ccc([N+](=O)[O-])c(OC)c1C(=O)NC(=O)Nc1c(F)cc(F)cc1F | x | x | x | x | 0 | x
COc1ccc(NC(=S)N2CCNC(=O)C2CC(=O)Nc2ccc(C)cc2)cc1 (centres undefined) | -3 | 8 | 109 | 0.81 | -8 | 1
COc1ccc(NC(=O)Nc2nnc(C(C)C)s2)cc1 | 12 | 69 | 130* | 2.4 | -5 | 0.9
COc1ccc(C(=O)NC(=O)Nc2cc(C)ccn2)cc1 | 92* | 159* | 64 | 1.9 | -3 | 0.1
CCOc1ccc(OCC)c(NC(=O)C2CCN(c3ncccn3)CC2)c1 | -7 | -8 | 105 | 1.4 | 42* | 1.1
CC(C)Oc1cccc(-c2cc(C(=O)N3CCN(c4ncccn4)CC3)c3ccccc3n2)c1 | 39 | 36 | 116 | 0.66 | -13 | 0.6
O=C(Nc1nc2c(s1)CCCC2)c1cc(-c2ccccc2)nc2ccccc12 | 1 | 9 | 101 | 1.1 | -1 | 1
CSc1ccccc1NC(=O)COc1ccc(Cl)cc1Cl | -3 | 19 | 102 | 1.5 | 2 | 1
O=C(Nc1nc2ccccc2s1)c1cc2c(s1)-c1ccccc1OC2 | -4 | 5 | 122 | 2 | -7 | 1
Cc1ccc(-c2cn3c(n2)SCC3)cc1 | 45 | 107 | 141* | 4.1* | 8 | 0.5
CC(C)CC(=O)Nc1ccc(-c2nnn(CC(=O)NCc3ccco3)n2)cc1 | 25 | 64 | 129* | 1.7 | 23 | 0.8
Nn1c(SCc2ccccn2)nncc1=O | -5 | -3 | 105 | 0.93 | 4 | 1.1
CCc1ccc(CNC(=O)C(=O)NCC2CCCO2)cc1 (centres undefined) | -4 | 14 | 96 | 1.6 | -1 | 1
Cc1ccc(/C=N/Nc2nc(Cl)c(Cl)cc2Cl)s1 | 12 | 71 | 147* | 2.6 | -7 | 0.9
CCN1C(=O)/C(=C\c2cn(CCC#N)nc2-c2ccc(F)cc2)SC1=S | 0 | -3 | 102 | 0.66 | -3 | 1
CCc1ccc(-c2ccc(SCC(=O)NCC3CCCO3)nn2)cc1 (centres undefined) | 80* | 41 | 110 | 2.4 | 14 | 0.2
NC(=S)N/N=C1\CCOc2ccc(F)cc21 | x | x | x | x | -28 | x
CCC(=O)Nc1cccc(NC(=S)NC(=O)c2cccs2)c1 | 10 | 32 | 132* | 1.8 | 1 | 0.9

Screening results deposited in PubChem BioAssay by several laboratories.
